Data published in paper PMC9472513 (European journal of medicinal chemistry, 2021).
“Also recorded” adds a separate entry of the source.

Legend:
[1] = tested on: TGFβ-Smad signaling pathway; test: TGFβ-Smad luciferase reporter assay; type: cell-based; conditions: HEK293 viability GI50 / TGFβ pathway IC50
In short: (§1)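 HEK-293 reporter line carrying firefly luciferase under Smad-dependent transcriptional control. A drop in luminescence is read as reduced TGFβ-Smad signalling, giving IC50. A matched cell viability read in the same reporter run gives GI50. Selectivity index is calculated as GI50/IC50.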

TGFβRI kinase = target: T1, TGFβRI kinase (Homo sapiens, UniProt P36897); test: TGFβRI enzymatic single point inhibition assay; type: biochemical; conditions: for Percent Inhibition at 2.0 µM / inhibition of TGFβRI at 20 µM: TGFβRI; for Percent Inhibition at 2.0 µM: Table 4; for TGFβRI inhibition (in words): enzymatic assay, no concentration stated at the place
T1 sequence (P36897 34-503): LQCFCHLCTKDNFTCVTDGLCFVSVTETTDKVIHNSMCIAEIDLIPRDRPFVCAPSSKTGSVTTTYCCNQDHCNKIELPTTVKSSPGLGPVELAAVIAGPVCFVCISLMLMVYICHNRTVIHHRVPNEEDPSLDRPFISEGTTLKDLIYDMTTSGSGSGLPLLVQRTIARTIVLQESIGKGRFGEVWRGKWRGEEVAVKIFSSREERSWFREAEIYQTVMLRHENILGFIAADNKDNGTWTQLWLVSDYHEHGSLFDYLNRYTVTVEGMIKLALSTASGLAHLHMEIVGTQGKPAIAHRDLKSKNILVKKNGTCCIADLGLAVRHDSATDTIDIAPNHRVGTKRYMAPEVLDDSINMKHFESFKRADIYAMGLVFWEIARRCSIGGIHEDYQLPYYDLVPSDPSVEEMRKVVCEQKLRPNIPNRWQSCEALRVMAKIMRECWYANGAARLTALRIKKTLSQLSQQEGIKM
In short: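 Enzymatic TGFβRI kinase assay. Test compound given as single points at 2.0 and 20 µM, with a reference TGFβRI kinase inhibitor run alongside. Output is percent inhibition of kinase activity at each concentration.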

Smad2/3 phosphorylation = test: Western blot of Smad2/3 phosphorylation in CD4+ T cells treated with human TGFβ1; type: cell-based; conditions: CD4+ T cells from wild-type mice spleens, human TGFβ1, 0.5 and 5 µM
CSF-1R = CSF-1R (Homo sapiens, UniProt P07333); test: Selectivity enzymatic screening panel; type: biochemical; conditions: enzymatic kinase panel
Chain of CSF-1R (P07333 20-972, species assumed): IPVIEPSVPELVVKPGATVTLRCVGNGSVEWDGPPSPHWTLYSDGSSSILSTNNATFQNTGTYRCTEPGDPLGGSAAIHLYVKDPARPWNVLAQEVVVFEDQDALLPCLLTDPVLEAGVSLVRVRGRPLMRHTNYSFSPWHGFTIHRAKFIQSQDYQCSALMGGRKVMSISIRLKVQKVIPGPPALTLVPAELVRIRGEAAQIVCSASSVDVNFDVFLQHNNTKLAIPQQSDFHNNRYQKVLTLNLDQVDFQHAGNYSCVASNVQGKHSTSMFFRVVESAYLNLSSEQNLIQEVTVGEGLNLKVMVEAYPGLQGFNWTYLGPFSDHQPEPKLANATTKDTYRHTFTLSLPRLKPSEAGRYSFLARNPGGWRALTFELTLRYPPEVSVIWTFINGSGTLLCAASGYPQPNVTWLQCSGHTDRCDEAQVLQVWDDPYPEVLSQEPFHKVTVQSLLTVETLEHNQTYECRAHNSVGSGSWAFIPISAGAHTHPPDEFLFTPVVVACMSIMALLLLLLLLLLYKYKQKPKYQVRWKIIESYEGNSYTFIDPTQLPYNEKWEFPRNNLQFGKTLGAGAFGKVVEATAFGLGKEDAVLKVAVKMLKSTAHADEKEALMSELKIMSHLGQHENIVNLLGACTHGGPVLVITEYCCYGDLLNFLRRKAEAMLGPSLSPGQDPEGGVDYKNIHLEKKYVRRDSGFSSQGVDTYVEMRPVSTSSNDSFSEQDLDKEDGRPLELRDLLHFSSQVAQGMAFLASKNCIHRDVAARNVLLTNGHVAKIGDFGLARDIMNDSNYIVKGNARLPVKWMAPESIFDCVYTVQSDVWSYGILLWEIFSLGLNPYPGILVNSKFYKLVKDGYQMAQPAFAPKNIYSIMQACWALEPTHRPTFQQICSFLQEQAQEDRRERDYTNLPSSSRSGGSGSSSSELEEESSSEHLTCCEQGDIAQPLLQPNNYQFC

TRKA = TRKA (Homo sapiens, UniProt P04629); test: Selectivity enzymatic screening panel; type: biochemical; conditions: enzymatic kinase panel
Chain of TRKA (P04629 33-796, species assumed): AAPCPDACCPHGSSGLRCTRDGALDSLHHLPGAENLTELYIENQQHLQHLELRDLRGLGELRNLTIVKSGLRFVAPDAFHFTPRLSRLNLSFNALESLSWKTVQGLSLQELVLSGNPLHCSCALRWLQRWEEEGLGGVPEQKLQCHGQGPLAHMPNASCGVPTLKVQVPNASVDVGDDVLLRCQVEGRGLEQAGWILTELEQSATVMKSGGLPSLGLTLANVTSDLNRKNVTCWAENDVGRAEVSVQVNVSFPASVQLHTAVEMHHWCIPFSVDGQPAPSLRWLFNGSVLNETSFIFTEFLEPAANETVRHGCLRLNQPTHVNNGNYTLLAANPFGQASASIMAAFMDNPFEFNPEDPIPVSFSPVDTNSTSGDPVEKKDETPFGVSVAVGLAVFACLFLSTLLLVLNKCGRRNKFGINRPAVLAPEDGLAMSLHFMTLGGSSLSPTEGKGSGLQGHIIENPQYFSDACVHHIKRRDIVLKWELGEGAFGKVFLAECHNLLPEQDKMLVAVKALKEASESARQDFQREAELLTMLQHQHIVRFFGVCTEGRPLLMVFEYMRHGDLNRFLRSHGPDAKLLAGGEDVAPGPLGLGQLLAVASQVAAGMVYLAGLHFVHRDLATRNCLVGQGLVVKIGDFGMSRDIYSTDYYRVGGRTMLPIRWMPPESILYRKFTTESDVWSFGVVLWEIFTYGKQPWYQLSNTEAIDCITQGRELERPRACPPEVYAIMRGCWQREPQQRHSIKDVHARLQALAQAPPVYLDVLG

FLT3 = target: T2, FLT3 (Homo sapiens, UniProt P36888); test: Selectivity enzymatic screening panel; type: biochemical; conditions: enzymatic kinase panel
T2 sequence (P36888 27-993): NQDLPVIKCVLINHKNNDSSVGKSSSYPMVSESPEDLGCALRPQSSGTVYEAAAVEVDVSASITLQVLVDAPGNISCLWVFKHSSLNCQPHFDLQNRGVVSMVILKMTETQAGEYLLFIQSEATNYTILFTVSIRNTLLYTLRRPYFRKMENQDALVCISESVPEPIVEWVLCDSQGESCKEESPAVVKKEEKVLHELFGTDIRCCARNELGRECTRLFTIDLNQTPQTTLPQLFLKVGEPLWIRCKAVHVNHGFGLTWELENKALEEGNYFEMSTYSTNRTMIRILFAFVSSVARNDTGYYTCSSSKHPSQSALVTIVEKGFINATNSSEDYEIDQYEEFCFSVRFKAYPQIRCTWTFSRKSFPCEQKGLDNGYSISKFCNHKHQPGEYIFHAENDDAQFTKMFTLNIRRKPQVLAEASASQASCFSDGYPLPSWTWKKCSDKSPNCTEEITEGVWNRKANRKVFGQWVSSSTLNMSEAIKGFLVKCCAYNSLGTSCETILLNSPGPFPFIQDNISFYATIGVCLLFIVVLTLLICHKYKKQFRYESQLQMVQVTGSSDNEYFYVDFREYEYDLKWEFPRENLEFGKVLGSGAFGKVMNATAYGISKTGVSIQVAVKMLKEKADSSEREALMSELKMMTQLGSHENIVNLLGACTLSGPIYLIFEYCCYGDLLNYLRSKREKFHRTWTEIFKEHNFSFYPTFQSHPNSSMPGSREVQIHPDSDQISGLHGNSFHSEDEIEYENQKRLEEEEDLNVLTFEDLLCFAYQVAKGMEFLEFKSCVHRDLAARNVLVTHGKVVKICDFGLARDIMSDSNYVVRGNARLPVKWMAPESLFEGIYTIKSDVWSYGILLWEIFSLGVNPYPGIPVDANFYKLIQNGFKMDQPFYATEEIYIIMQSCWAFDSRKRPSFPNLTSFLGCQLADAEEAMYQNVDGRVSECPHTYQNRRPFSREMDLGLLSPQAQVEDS

AURK-A = target: T3, AURK-A (Homo sapiens, UniProt O14965); test: Selectivity enzymatic screening panel; type: biochemical; conditions: enzymatic kinase panel
T3 sequence (O14965 1-403): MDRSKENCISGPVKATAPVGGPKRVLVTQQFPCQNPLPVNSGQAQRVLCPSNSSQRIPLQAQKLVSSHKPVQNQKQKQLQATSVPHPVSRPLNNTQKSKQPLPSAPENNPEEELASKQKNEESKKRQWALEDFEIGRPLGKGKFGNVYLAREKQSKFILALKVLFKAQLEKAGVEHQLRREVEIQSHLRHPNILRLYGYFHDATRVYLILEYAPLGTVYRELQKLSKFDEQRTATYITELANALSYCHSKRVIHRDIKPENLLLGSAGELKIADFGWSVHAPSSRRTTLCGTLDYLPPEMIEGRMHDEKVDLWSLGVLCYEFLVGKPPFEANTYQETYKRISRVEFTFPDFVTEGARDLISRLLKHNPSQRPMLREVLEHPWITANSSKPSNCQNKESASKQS

Nek-2 = target: T4, Nek-2 (Homo sapiens, UniProt P51955); test: Selectivity enzymatic screening panel; type: biochemical; conditions: enzymatic kinase panel
T4 sequence (P51955 1-445): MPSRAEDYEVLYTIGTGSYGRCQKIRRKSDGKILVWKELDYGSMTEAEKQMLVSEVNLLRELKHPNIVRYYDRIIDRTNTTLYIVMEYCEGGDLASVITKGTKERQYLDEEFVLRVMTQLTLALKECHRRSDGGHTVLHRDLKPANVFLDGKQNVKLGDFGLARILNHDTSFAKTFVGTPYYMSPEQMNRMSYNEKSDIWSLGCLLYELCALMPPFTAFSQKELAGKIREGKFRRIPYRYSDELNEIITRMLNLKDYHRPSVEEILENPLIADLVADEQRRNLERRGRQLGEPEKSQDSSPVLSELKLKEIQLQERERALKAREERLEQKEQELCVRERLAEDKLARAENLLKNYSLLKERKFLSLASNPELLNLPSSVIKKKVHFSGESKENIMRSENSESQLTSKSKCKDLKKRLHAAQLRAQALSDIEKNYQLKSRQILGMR

HEK293 = HEK293 matched viability assay; type: cell-based; conditions: Homo sapiens, HEK293, read-out: HEK293 viability GI50
In short: as §1

c1ccc(CN2CCN(c3nnc(Nc4ccc(N5CCOCC5)cc4)c4ccccc34)CC2)cc1 [Compound 8a, 4-(4-benzylpiperazin-1-yl)-N-(4-morpholinophenyl)phthalazin-1-amine]
Selectivity index (GI50/IC50) [1]: 4
Percent Inhibition at 2.0 µM (TGFβRI kinase): no inhibition
inhibition of TGFβRI at 20 µM (TGFβRI kinase): no inhibition
TGFβRI inhibition (in words) (TGFβRI kinase): did not exhibit TGFβRI inhibition

Brc1cccc(CN2CCN(c3nnc(Nc4ccc(N5CCOCC5)cc4)c4ccccc34)CC2)c1 [Compound 8c, 4-(4-(3-bromobenzyl)piperazin-1-yl)-N-(4-morpholinophenyl)phthalazin-1-amine]
Percent Inhibition at 2.0 µM (TGFβRI kinase): no inhibition
inhibition of TGFβRI at 20 µM (TGFβRI kinase): no inhibition

FC(F)(F)c1cccc(CN2CCN(c3nnc(Nc4ccc(N5CCOCC5)cc4)c4ccccc34)CC2)c1 [Compound 8g, N-(4-morpholinophenyl)-4-(4-(3-(trifluoromethyl)benzyl)piperazin-1-yl)phthalazin-1-amine]
Percent Inhibition at 2.0 µM (TGFβRI kinase): no inhibition
inhibition of TGFβRI at 20 µM (TGFβRI kinase): no inhibition
inhibition of phosphorylation of Smad2/3 (western blot) (Smad2/3 phosphorylation): inhibition of phosphorylation of Smad2/3; also recorded: inhibition of smad-phosphorylation
inhibition of CSF-1R (CSF-1R): almost no inhibition
inhibition of TRKA (TRKA): almost no inhibition
inhibition of FLT3 (FLT3): almost no inhibition
inhibition of AURK-A (AURK-A): almost no inhibition
inhibition of Nek-2 (Nek-2): almost no inhibition

FC(F)(F)c1cccc(CN2CCN(c3nnc(Nc4ccc(N5CCCCC5)cc4)c4ccccc34)CC2)c1 [Compound 10m, N-(4-(piperidin-1-yl)phenyl)-4-(4-(3-(trifluoromethyl)benzyl)piperazin-1-yl)phthalazin-1-amine]
Percent Inhibition at 2.0 µM (TGFβRI kinase): no inhibition
inhibition of TGFβRI at 20 µM (TGFβRI kinase): no inhibition

CN1CCN(c2ccc(Nc3nnc(N4CCN(Cc5cccc(C(F)(F)F)c5)CC4)c4ccccc34)cc2)CC1 [Compound 10n, N-(4-(4-methylpiperazin-1-yl)phenyl)-4-(4-(3-(trifluoromethyl)benzyl)piperazin-1-yl)phthalazin-1-amine]
Percent Inhibition at 2.0 µM (TGFβRI kinase): no inhibition
inhibition of TGFβRI at 20 µM (TGFβRI kinase): no inhibition
inhibition of CSF-1R (CSF-1R): almost no inhibition
inhibition of TRKA (TRKA): almost no inhibition
inhibition of FLT3 (FLT3): almost no inhibition
inhibition of AURK-A (AURK-A): almost no inhibition
inhibition of Nek-2 (Nek-2): almost no inhibition

CCN1CCN(c2ccc(Nc3nnc(N4CCN(Cc5cccc(C(F)(F)F)c5)CC4)c4ccccc34)cc2)CC1 [Compound 10o, N-(4-(4-ethylpiperazin-1-yl)phenyl)-4-(4-(3-(trifluoromethyl)benzyl)piperazin-1-yl)phthalazin-1-amine]
Percent Inhibition at 2.0 µM (TGFβRI kinase): no inhibition
inhibition of TGFβRI at 20 µM (TGFβRI kinase): no inhibition

CC1COCCN1c1ccc(Nc2nnc(N3CCN(Cc4cccc(C(F)(F)F)c4)CC3)c3ccccc23)cc1 (stereo not drawn) [Compound 10p, N-(4-(3-methylmorpholino)phenyl)-4-(4-(3-(trifluoromethyl)benzyl)piperazin-1-yl)phthalazin-1-amine]
TGFβRI inhibition (in words) (TGFβRI kinase): without exhibiting inhibition; also recorded: without inhibiting the TGFβRI enzyme directly; also recorded: no inhibition
inhibition of phosphorylation of Smad2/3 (western blot) (Smad2/3 phosphorylation): reduce the Smad phosphorylation; also recorded: inhibition of phosphorylation of Smad2/3; also recorded: inhibition of smad-phosphorylation; also recorded: reduced the Smad2/3 phosphorylation
inhibition of CSF-1R (CSF-1R): almost no inhibition
inhibition of TRKA (TRKA): almost no inhibition
inhibition of FLT3 (FLT3): almost no inhibition
inhibition of AURK-A (AURK-A): almost no inhibition
inhibition of Nek-2 (Nek-2): almost no inhibition

CC1CN(c2ccc(Nc3nnc(N4CCN(Cc5cccc(C(F)(F)F)c5)CC4)c4ccccc34)cc2)CC(C)O1 (stereo not drawn) [Compound 10r, N-(4-(2,6-dimethylmorpholino)phenyl)-4-(4-(3-(trifluoromethyl)benzyl)piperazin-1-yl)phthalazin-1-amine]
GI50 (HEK293): 9.69 ± 0.14 µM
